According to ChEMBL document CHEMBL1770100, “Design and synthesis of N-phenylacetyl (sulfonyl) 4,5-dihydropyrazole derivatives as potential antitumor agents” (Bioorg Med Chem Lett, 2011):
pIC50: −log10 of the molar value.

Tests used:
[1] = molecular target: Telomerase reverse transcriptase (Homo sapiens, UniProt O14746); assay: Inhibition of telomerase activity expressed in human SGC7901 cells by SYBER green dye based TRAP; type: cell-based, SGC-7901
Procedure, shortened: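 Modified TRAP assay using total cell lysate of SGC-7901 as the telomerase source. Lysate protein was measured by Bio-Rad assay against BSA standards. Extension products were resolved on 10% polyacrylamide gels and stained with SYBR Green. Reported as IC50.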

PC-3 = assay: Cytotoxicity against human PC3 after 48 hrs by MTT assay; type: functional, cell-based; settings: PC-3, 48 h
Procedure, shortened: (§1)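 Log-phase cells in RPMI 1640 with 10% FBS, diluted to 3 × 10⁴ cells/mL and seeded in 96-well plates. After 24 h at 37 °C, 5% CO₂, samples at pre-set concentrations were added to six wells, with 5-fluorouracil as positive reference. Exposure was 48 h. MTT at 2.5 mg/mL in PBS was added for 4 h, formazan dissolved in DMSO, A570 read. IC50 = concentration giving 50% survival. Three experiments in triplicate, mean ± SD.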

[2] = Selectivity index, ratio of IC50 for Thermus aquaticus taq polymerase to IC50 for telomerase
HepG2 = assay: Cytotoxicity against human HepG2 after 48 hrs by MTT assay; type: functional, cell-based; settings: HepG2, 48 h; procedure, shortened: as §1
SGC-7901 = assay: Cytotoxicity against human SGC7901 after 48 hrs by MTT assay; type: functional, cell-based; settings: SGC-7901, 48 h; procedure, shortened: as §1
[3] = molecular target: DNA polymerase I, thermostable (Thermus aquaticus, UniProt P19821); assay: Inhibition of Thermus aquaticus taq polymerase
DNA polymerase I, thermostable, sequence (P19821 whole entry): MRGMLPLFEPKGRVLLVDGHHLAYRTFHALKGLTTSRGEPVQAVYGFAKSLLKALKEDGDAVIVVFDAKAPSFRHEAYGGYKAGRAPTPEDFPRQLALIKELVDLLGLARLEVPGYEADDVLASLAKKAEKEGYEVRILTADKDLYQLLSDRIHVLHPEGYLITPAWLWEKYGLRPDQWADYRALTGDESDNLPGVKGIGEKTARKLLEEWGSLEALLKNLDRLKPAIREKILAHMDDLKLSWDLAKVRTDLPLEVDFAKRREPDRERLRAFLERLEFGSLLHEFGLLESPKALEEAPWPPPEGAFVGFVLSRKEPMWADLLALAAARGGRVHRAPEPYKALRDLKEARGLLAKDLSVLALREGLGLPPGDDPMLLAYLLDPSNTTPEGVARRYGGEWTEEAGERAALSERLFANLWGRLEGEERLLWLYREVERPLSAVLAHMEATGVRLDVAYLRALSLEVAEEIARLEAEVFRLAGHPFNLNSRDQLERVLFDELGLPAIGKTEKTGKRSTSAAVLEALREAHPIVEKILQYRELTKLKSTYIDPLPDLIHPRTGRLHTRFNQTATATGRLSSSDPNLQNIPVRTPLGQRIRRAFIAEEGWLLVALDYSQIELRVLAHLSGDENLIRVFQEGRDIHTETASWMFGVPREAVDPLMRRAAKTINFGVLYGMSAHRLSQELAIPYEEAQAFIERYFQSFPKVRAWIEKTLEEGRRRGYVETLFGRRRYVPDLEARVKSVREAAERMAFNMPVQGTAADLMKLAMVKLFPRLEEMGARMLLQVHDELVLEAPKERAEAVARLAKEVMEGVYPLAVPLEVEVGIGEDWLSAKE

Telomerase reverse transcriptase, sequence (O14746 whole entry): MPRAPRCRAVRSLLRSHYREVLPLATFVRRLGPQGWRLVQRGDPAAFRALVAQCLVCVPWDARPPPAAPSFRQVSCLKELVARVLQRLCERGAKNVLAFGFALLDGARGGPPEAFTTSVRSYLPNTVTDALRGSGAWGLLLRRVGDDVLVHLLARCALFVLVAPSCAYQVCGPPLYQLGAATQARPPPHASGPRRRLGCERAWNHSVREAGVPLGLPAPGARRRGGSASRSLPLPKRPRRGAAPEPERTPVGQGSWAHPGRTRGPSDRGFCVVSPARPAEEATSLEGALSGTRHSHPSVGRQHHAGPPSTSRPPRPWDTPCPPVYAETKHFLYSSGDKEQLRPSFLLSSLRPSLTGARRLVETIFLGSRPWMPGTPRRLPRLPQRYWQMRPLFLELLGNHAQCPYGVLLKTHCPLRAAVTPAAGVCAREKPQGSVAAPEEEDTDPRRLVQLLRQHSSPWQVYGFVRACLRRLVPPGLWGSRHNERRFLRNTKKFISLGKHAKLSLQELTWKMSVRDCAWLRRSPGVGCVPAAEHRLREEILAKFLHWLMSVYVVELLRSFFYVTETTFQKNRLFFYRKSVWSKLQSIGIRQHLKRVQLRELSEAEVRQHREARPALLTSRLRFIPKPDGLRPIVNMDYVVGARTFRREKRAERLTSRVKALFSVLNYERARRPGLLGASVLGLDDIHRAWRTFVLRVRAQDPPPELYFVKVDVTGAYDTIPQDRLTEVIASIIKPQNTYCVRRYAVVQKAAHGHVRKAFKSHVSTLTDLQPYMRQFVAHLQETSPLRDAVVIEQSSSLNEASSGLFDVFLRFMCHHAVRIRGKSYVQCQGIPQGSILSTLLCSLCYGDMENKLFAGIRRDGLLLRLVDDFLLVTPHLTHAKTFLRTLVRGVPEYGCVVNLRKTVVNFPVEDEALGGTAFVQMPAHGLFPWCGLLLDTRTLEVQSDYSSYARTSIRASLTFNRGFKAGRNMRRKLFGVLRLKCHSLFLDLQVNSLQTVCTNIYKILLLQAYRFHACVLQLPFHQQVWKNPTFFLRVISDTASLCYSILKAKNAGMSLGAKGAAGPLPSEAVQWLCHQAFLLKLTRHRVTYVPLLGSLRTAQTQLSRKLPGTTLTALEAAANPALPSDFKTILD

## CC[n+]1c(-c2ccccc2)c2cc(N)ccc2c2ccc(N)cc21 [HOMIDIUM BROMIDE]
[1]
  pIC50: 5.59

## CC1=NN(C(=O)CCl)C(c2ccccc2O)C1 (stereo not drawn)
PC-3
  pIC50: 4.70
[2]
  Ratio IC50: 2.1
HepG2
  pIC50: 4.32
SGC-7901
  pIC50: 4.57
[1]
  pIC50: 5.02
[3]
  pIC50: 4.69

## O=c1[nH]cc(F)c(=O)[nH]1 [FLUOROURACIL]
PC-3
  pIC50: 4.80
HepG2
  pIC50: 4.72
SGC-7901
  pIC50: 4.50

## CC1=NN(C(=O)c2ccc(C)cc2)C(c2ccccc2O)C1 (stereo not drawn)
PC-3
  pIC50: 3.94
HepG2
  pIC50: 4.10
SGC-7901
  pIC50: 4.29
[1]
  pIC50: 4.50

## CC1=NN(C(=O)Cc2ccc([N+](=O)[O-])cc2)C(c2ccccc2O)C1 (stereo not drawn)
PC-3
  pIC50: 3.88
HepG2
  pIC50: 3.97
SGC-7901
  pIC50: 4.01

## CC1=NN(C(=O)c2ccccc2Cl)C(c2ccccc2O)C1 (stereo not drawn)
PC-3
  pIC50: 4.07
HepG2
  pIC50: 4.02
SGC-7901
  pIC50: 3.99
[3]
  pIC50: 4.44

## CC1=NN(C(=O)c2ccccc2)C(c2cccc(C)c2O)C1 (stereo not drawn)
PC-3
  pIC50: 3.81
HepG2
  pIC50: 3.75
SGC-7901
  pIC50: 3.82

## CC1=NN(C(=O)c2ccccc2C)C(c2ccccc2O)C1 (stereo not drawn)
PC-3
  pIC50: 3.97
[2]
  Ratio IC50: 2.1
HepG2
  pIC50: 4.02
SGC-7901
  pIC50: 3.98
[1]
  pIC50: 4.61
[3]
  pIC50: 4.30

## CC1=NN(S(=O)(=O)c2ccc(C)cc2)C(c2ccccc2O)C1 (stereo not drawn)
PC-3
  pIC50: 4.07
[2]
  Ratio IC50: 1.9
HepG2
  pIC50: 4.18
SGC-7901
  pIC50: 4.13
[1]
  pIC50: 4.77
[3]
  pIC50: 4.52

## CC1=NN(S(=O)(=O)c2ccccc2)C(c2ccccc2O)C1 (stereo not drawn)
PC-3
  pIC50: 4.30
[2]
  Ratio IC50: 1.8
HepG2
  pIC50: 4.24
SGC-7901
  pIC50: 4.18
[1]
  pIC50: 4.76
[3]
  pIC50: 4.51

## CC1=NN(C(=O)c2ccccc2)C(c2ccccc2O)C1 (stereo not drawn)
PC-3
  pIC50: 4.51
[2]
  Ratio IC50: 2
HepG2
  pIC50: 4.53
SGC-7901
  pIC50: 4.67
[1]
  pIC50: 5.40
[3]
  pIC50: 5.10
